Results reported in ChEMBL document CHEMBL4000209, “Chemical synthesis and biological evaluation of ω-hydroxy polyunsaturated fatty acids” (Bioorg Med Chem Lett, 2017).
Calls of active or inactive are those of the source.

Experiments:
[1] = tested on: Rattus norvegicus; assay: Induction of mechanical allodynia in Sprague-Dawley rat assessed as decrease in withdrawal threshold at 100 ng administered as intraplantar injection by Von Frey assay relative to control; design: scale not given: the % may be the effect or the level left; conditions: in vivo, other
Procedure, shortened: (§1)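 Naive male Sprague Dawley rats, n = 6; methyl esters given by intraplantar injection in 1:9 EtOH/saline. Mechanical withdrawal thresholds measured with an electronic von Frey aesthesiometer over a time course, ipsilateral and contralateral paws. Data analysed by two-way ANOVA with Holm-Sidak post hoc test.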

[2] = tested on: Rattus norvegicus; assay: Induction of mechanical allodynia in Sprague-Dawley rat assessed as decrease in withdrawal threshold at 1 ug administered as intraplantar injection measured up to 150 mins post dose by Von Frey assay; design: scale not given: the % may be the effect or the level left; conditions: in vivo, other, 2.5 h; procedure, shortened: as §1
[3] = biological target: Transient receptor potential cation channel subfamily V member 1 (Mus musculus) (UniProt Q704Y3); assay: Agonist activity at recombinant mouse TRPV1 expressed in HEK293 cells assessed as increase in calcium influx at 10 uM measured for 380 sec by Fluo-4 dye based FLIPR assay; assay type: cell-based
Sequence of Transient receptor potential cation channel subfamily V member 1 (Mus musculus) (Q704Y3 whole entry): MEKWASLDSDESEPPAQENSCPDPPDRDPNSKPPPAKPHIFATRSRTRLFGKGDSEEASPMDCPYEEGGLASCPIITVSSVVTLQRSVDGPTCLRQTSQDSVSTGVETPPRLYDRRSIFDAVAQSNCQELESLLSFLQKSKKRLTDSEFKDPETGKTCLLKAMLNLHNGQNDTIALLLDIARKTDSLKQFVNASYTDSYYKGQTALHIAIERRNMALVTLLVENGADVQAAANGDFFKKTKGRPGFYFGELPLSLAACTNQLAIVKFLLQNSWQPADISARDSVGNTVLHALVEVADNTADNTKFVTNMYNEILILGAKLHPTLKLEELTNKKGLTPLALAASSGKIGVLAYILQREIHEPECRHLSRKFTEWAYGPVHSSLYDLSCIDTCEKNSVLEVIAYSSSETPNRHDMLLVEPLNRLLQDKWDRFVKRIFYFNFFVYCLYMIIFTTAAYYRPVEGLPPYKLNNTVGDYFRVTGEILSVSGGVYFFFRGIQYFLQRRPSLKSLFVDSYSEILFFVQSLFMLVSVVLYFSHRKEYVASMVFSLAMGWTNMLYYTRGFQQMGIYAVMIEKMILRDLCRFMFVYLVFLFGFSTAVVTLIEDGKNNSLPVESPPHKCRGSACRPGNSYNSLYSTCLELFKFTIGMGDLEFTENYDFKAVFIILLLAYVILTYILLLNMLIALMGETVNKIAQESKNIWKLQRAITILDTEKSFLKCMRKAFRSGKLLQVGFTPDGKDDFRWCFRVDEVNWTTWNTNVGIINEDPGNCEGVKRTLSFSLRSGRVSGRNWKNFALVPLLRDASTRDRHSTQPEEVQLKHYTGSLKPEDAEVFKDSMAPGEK
Procedure, shortened: (§2)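 mTRPV1-transfected HEK293 cells; Ca2+ influx followed over time and quantified as area under the curve; capsaicin as positive control. Experiments repeated twice, each in triplicate.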

[4] = biological target: T1, Prostaglandin G/H synthase 1 (Ovis aries) (UniProt P05979); assay: Inhibition of ovine COX1 at 100 uM using arachidonic acid as substrate after 2 mins by fluorometric substrate-based fluorescence assay relative to control
T1 sequence (whole entry): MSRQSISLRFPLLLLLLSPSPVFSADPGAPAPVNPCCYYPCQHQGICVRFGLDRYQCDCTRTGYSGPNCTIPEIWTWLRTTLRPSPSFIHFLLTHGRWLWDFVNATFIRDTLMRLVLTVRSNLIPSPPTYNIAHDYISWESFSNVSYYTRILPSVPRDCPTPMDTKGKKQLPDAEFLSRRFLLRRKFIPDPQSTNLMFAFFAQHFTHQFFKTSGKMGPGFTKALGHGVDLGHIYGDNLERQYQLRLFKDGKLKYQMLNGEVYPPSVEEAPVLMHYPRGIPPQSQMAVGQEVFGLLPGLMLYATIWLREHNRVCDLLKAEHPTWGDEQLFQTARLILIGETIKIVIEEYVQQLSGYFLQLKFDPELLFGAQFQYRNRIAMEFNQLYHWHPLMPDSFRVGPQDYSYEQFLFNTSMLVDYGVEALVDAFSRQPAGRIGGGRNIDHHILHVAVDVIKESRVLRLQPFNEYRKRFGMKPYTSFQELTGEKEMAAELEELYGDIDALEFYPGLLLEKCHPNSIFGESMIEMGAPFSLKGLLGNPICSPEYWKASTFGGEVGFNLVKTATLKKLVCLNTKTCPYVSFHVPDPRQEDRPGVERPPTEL

[5] = biological target: T2, Prostaglandin G/H synthase 2 (Homo sapiens) (UniProt P35354); conditions: at 100 µM
T2 sequence (whole entry): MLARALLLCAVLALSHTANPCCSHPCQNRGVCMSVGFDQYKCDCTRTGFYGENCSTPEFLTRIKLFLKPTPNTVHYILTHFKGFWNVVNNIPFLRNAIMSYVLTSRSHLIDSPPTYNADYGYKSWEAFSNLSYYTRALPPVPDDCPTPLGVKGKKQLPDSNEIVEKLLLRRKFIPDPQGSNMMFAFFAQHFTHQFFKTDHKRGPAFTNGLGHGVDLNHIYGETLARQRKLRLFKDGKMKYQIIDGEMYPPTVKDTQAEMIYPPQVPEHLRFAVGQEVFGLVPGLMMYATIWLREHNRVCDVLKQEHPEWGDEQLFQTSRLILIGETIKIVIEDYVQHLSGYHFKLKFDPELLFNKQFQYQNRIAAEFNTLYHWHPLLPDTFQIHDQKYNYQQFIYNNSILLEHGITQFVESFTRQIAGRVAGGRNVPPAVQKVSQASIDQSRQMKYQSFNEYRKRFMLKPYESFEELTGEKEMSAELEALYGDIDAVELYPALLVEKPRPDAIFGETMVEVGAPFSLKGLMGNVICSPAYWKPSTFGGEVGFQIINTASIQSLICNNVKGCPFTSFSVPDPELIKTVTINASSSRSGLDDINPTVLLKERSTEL

[6] = tested on: Rattus norvegicus; assay: Induction of mechanical allodynia in Sprague-Dawley rat assessed as decrease in ipsilateral hind paw withdrawal threshold administered as intraplantar injection measured up to 150 mins post dose by Von Frey assay; conditions: in vivo, other, 2.5 h; procedure, shortened: as §1
[7] = tested on: Rattus norvegicus; assay: Induction of mechanical allodynia in Sprague-Dawley rat assessed as decrease in contralateral hind paw withdrawal threshold at 3 ug administered as intraplantar injection measured up to 150 mins post dose by Von Frey assay; conditions: in vivo, other, 2.5 h; procedure, shortened: as §1
[8] = biological target: Transient receptor potential cation channel subfamily V member 1 (Mus musculus) (UniProt Q704Y3); assay: Agonist activity at recombinant mouse TRPV1 expressed in HEK293 cells assessed as increase in calcium influx up to 10 uM measured for 380 sec by Fluo-4 dye based FLIPR assay; assay type: cell-based; procedure, shortened: as §2

Activity [1] [%] | Activity [3] | inhibition [4] [%] | inhibition [5] [%] | Activity [6] | Activity [8] | SMILES | Activity [2] | Activity [7]
60 | – | – | – | – | – | CCCCC[C@H](O)/C=C/[C@H]1[C@H](O)CC(=O)[C@@H]1C/C=C\CCCC(=O)O [DINOPROSTONE] | – | –
– | Active | 37.1 | 0 | – | – | O=C(O)CCC/C=C\C/C=C\C/C=C\C/C=C\C/C=C\CCO | Non-Toxic | –
– | Active | 38.1 | 1 | – | – | O=C(O)CC/C=C\C/C=C\C/C=C\C/C=C\C/C=C\C/C=C\CCO | Non-Toxic | –
– | – | 27.5 | 0 | Dose-dependent effect | inactive | O=C(O)CCC/C=C\C/C=C\C/C=C\C/C=C\CCCCCO | 30% | Non-Toxic
